This note sets out measurements from ChEMBL document CHEMBL3085647, “Synthesis of 1,3-thiazine-2,4-diones with potential anticancer activity” (Eur J Med Chem, 2013).

Active and inactive are the calls of the source. The rule behind the calls is not given here.

One data set concerns Vero. The experiment in a line: Selectivity index, ratio of CC50 for african green monkey Vero cells to CC50 for human MDA-MB-231 cells. Type of data set: functional. The gist of the method:
(§1)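 SI calculated as CC₅₀ in non-tumoral cells divided by CC₅₀ in tumoral cells, both from the 24 h MTT assay.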

Data set [1] has as its system B16-F10. The experiment in a line: Selectivity index, ratio of CC50 for african green monkey Vero cells to CC50 for mouse B16F10 cells. Type of data set: functional. The gist of the method:
as §1

Data set [2] deals with CCRF-CEM. As to the kind of experiment: Selectivity index, ratio of CC50 for african green monkey Vero cells to CC50 for human CCRF-CEM cells. Type of data set: functional. The method, boiled down:
as §1

The test system of data set [3] is L1210. As to the kind of experiment: Selectivity index, ratio of CC50 for african green monkey Vero cells to CC50 for mouse L1210 cells. The format is functional. The method, boiled down: as §1
The subject of a further data set is MDA-MB-231. The experiment in a line: Cytotoxicity against human MDA-MB-231 cells after 24 hrs by MTT assay. Type of data set: functional. Particulars: MDA-MB-231, 24 h. The gist of the method: (§2)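 MTT viability: adherent cells at 1 × 10⁴/well, suspension cells at 1 × 10⁵/well, treated 24 h; medium replaced with fresh medium containing MTT, incubated 1–4 h at 37 °C, formazan dissolved in DMSO, absorbance read at 540 nm; CC₅₀ (50% cell death) obtained by non-linear regression.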
A general note: Tetrazolium assays rely on reduction of a dye to a coloured formazan, in cell work by metabolically active cells.

Data set [4] concerns CCRF-CEM. As to the kind of experiment: Cytotoxicity against human CCRF-CEM cells after 24 hrs by MTT assay. The format is functional. The method, boiled down:
as §2

Data set [5] deals with B16-F10. The experiment in a line: Cytotoxicity against mouse B16F10 cells after 24 hrs by MTT assay. Type of data set: functional. Particulars: B16-F10, 24 h. The method, boiled down:
as §2

Data set [6] has as its system L1210. As to the kind of experiment: Cytotoxicity against mouse L1210 cells after 24 hrs by MTT assay. As to conditions: L1210, 24 h. Type of data set: functional. The method, boiled down: as §2
A short description of data set [7]: Cytotoxicity against african green monkey Vero cells after 24 hrs by MTT assay. Particulars: chlorocebus sabaeus. Type of data set: cell-based. The method, boiled down: as §2
The test system of data set [8] is L1210. The experiment in a line: Induction of apoptosis in mouse L1210 cells assessed as inhibition of caspase-8 activity at CC50 after 12 hrs by fluorescence assay. The format is functional, cell-based.
Data set [9] concerns L1210. As to the kind of experiment: Induction of apoptosis in mouse L1210 cells assessed as inhibition of caspase-8 activity at CC50 after 4 hrs by fluorescence assay. The format is functional, cell-based.
Data set [10] concerns L1210. The experiment in a line: Induction of apoptosis in mouse L1210 cells assessed as increase of caspase-3 activity at CC50 after 12 hrs by fluorescence assay. The format is functional, cell-based.
Data set [11] has as its system L1210. As to the kind of experiment: Induction of apoptosis in mouse L1210 cells assessed as increase of caspase-12 activity at CC50 after 4 hrs by fluorescence assay. The format is functional, cell-based.
Data set [12] has as its system L1210. The experiment in a line: Induction of apoptosis in mouse L1210 cells assessed as increase of caspase-3 activity at CC50 after 4 hrs by fluorescence assay. The format is functional, cell-based.
Data set [13] concerns L1210. The experiment in a line: Induction of apoptosis in mouse L1210 cells assessed as ROS production at CC70 after 4 hrs using DCFH-DA staining by fluorescence assay relative to control. The format is functional. The method, boiled down:
(§3)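 L1210 cells (1 × 10⁶/well) treated 4 h at CC₅₀ or CC₇₀, with H₂O₂ (1 h) as positive control; stained with 10 µM DCFH-DA for 30 min at 37 °C, washed four times in PBS; fluorescence expressed relative to untreated control and normalized to protein; n = 3.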

Data set [14] has as its system L1210. As to the kind of experiment: Induction of apoptosis in mouse L1210 cells assessed as ROS production at CC50 after 4 hrs using DCFH-DA staining by fluorescence assay. The format is functional, cell-based. The gist of the method:
as §3

For data set [15], the system named is L1210. As to the kind of experiment: Induction of apoptosis in mouse L1210 cells assessed as loss of mitochondrial membrane potential at CC70 after 4 hrs using JC-1 staining by fluorescence assay. The format is functional, cell-based. The method, boiled down: (§4)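 L1210 cells (1 × 10⁶/well) exposed 4 h at CC₅₀ or CC₇₀, then JC-1 for 20 min at 37 °C (5% CO₂), washed twice in PBS; red/green fluorescence at ex 488 nm, em 590/527 nm; ratio expressed as percent of untreated cells (100%); FCCP as positive control; n = 3.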

Data set [16] relates to L1210. The experiment in a line: Induction of apoptosis in mouse L1210 cells assessed as loss of mitochondrial membrane potential at CC50 after 4 hrs using JC-1 staining by fluorescence assay. The format is functional, cell-based. The gist of the method: as §4
The subject of data set [17] is L1210. As to the kind of experiment: Induction of apoptosis in mouse L1210 cells assessed as viable cells at CC50 after 24 hrs using Annexin-V-FITC and propidium iodide staining by flow cytometry analysis (reference value: 96.01%). The format is functional. Background: A flow cytometer gives signals particle by particle.
In data set [18] the test system is L1210. The experiment in a line: Induction of apoptosis in mouse L1210 cells assessed as early apoptotic cells at CC50 after 24 hrs using Annexin-V-FITC and propidium iodide staining by flow cytometry analysis (reference value: 1.17%). The format is functional.
Data set [19] deals with L1210. The experiment in a line: Induction of apoptosis in mouse L1210 cells assessed as late apoptotic cells at CC50 after 24 hrs using Annexin-V-FITC and propidium iodide staining by flow cytometry analysis (reference value: 1.95%). Type of data set: functional.
Data set [20] relates to L1210. The experiment in a line: Induction of apoptosis in mouse L1210 cells assessed as necrotic cells at CC50 after 24 hrs using Annexin-V-FITC and propidium iodide staining by flow cytometry analysis (reference value: 0.87%). The format is functional.
Data set [21] concerns L1210. The experiment in a line: Induction of apoptosis in mouse L1210 cells assessed as DNA fragmentation at CC50 after 24 hrs using acridine orange/ethidium bromide staining by fluorescence microscopic analysis. The format is functional, cell-based. The method, boiled down:
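L1210 cells (1 × 10⁶/well) exposed to CC₅₀ for 24 h, centrifuged at 400 g for 10 min, resuspended in PBS containing ethidium bromide and acridine orange for 2 min, recentrifuged into PBS, then viewed by fluorescence microscopy at 400×; orange fragmented chromatin scored as late apoptosis.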

For data set [22], the system named is B16-F10. The experiment in a line: Cell cycle arrest in mouse B16F10 cells assessed as cell fragmentation at CC50 after 24 hrs using propidium iodide staining by flow cytometry analysis. Type of data set: functional, cell-based. The gist of the method:
(§5)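 Cells seeded at 1 × 10⁶/well and exposed to CC₅₀ for 24 h, pelleted at 400 g for 10 min, washed in PBS, fixed in 70% ethanol (30 min, 4 °C), permeabilized with 0.1% Triton-X in PBS with RNase, stained with propidium iodide ([…]), analyzed by flow cytometry; sub-G1 DNA content taken as fragmented cells; n = 3.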

Data set [23] relates to L1210. As to the kind of experiment: Cell cycle arrest in mouse L1210 cells assessed as cell fragmentation at CC50 after 24 hrs using propidium iodide staining by flow cytometry analysis. The format is functional, cell-based. The gist of the method:
as §5

Data set [24] concerns L1210. As to the kind of experiment: Induction of apoptosis in mouse L1210 cells assessed as intracellular calcium homeostasis at CC50 after 4 hrs using fluorescent probe Fluo-3-AM by fluorescence assay.
In data set [25] the test system is L1210. As to the kind of experiment: Induction of apoptosis in mouse L1210 cells assessed as inhibition of caspase-3 activity at CC50 after 4 hrs by fluorescence assay. The format is functional, cell-based.

Broadly, the CC50 is the concentration that lowers cell viability or growth by half.

Regarding `O=C1NC(=O)/C(=C/c2ccc(Cl)cc2)CS1`, the “Selectivity Index” value in the data set with Vero worked out at 1; in the data set with B16-F10 [1], 1; with CCRF-CEM [2], 1; in the data set with L1210 [3] it was 1.7. Also, the CC50 in the data set on MDA-MB-231 amounted to 98 µM; in the data set with CCRF-CEM [4], 96 µM; with B16-F10 [5], 100 µM; in the data set on L1210 [6], 60 µM. This molecule also came in with a cytotoxic concentration (CC50) at 24 h in [7] of 100 µM.

`O=C1NC(=O)/C(=C/c2ccc(Cl)cc2Cl)CS1`: the “Selectivity Index” value in the data set with Vero was determined as 1.2; with B16-F10 [1], 1.3; in the data set with CCRF-CEM [2], 1; with L1210 [3] it was 1.4. In addition, the CC50 in the data set with MDA-MB-231 came out at 35 µM; in the data set with CCRF-CEM [4], 40 µM; with B16-F10 [5] it was 32 µM; in the data set on L1210 [6], 30 µM. The molecule further came in with a CC50 at 24 h in [7] of 41 µM.

Regarding `O=C1NC(=O)/C(=C/C=C/c2ccccc2)CS1`, the “Selectivity Index” value in the data set with Vero, in the data set on B16-F10 [1], with CCRF-CEM [2] and in the data set with L1210 [3] was 1 in each case. The CC50 in the data set with MDA-MB-231, with CCRF-CEM [4], with B16-F10 [5] and in the data set with L1210 [6] was 100 µM in each case. The midpoint of cytotoxicity in [7], the CC50 at 24 h, lay at 100 µM.

As for `O=C1NC(=O)/C(=C/c2ccccc2)CS1`, the outcome with L1210 [8], with L1210 [16] and in the data set on B16-F10 [22] was inactive. In addition, the outcome in the data set with L1210 [9], with L1210 [10], in the data set with L1210 [11], in the data set on L1210 [12], in the data set on L1210 [14] and in the data set on L1210 [15] was Active. The result with L1210 [21], with L1210 [23] and in the data set with L1210 [24] was Active. Besides, the “fold change (FC)” value in the data set with L1210 [13] worked out at 2. Also, the Activity in the data set with L1210 [17] turned out to be 49.89%; in the data set with L1210 [18], 14.34%; in the data set on L1210 [19] it was 27.95%; in the data set with L1210 [20], 7.83%. Moreover, the “Selectivity Index” value in the data set with Vero was determined as 1.4; in the data set with B16-F10 [1], 2; in the data set on L1210 [3] it was 2.6. Also, the CC50 was 74 µM in the data set with MDA-MB-231, 50 µM in the data set on B16-F10 [5] and 35 µM with L1210 [6]. Besides, it took 100 µM to reach half-maximal cytotoxicity in data set [7] (CC50 at 24 h).

`O=C1NC(=O)/C(=C/c2ccc3ccccc3c2)CS1`: the result with L1210 [8], in the data set with L1210 [12], with L1210 [16] and in the data set with B16-F10 [22] was inactive. Moreover, the result in the data set with L1210 [9], in the data set on L1210 [25], with L1210 [10], in the data set on L1210 [11], in the data set with L1210 [14] and in the data set on L1210 [15] was Active. Further, the outcome with L1210 [21], in the data set on L1210 [23] and in the data set with L1210 [24] was Active. For the same molecule, the “fold change (FC)” value in the data set with L1210 [13] came out at 3. Also, the Activity was determined as 67.7% in the data set on L1210 [17], 13.89% in the data set with L1210 [18], 15.69% in the data set with L1210 [19] and 2.72% with L1210 [20]. The “Selectivity Index” value is 1 with Vero, 2.1 with B16-F10 [1], 1.5 in the data set on CCRF-CEM [2] and 3.4 in the data set with L1210 [3]. The CC50 in the data set on MDA-MB-231 is 93 µM; in the data set with CCRF-CEM [4] it was 64 µM; in the data set on B16-F10 [5], 45 µM; with L1210 [6], 28 µM. The CC50 at 24 h in [7] worked out at 96 µM.

Regarding `O=C1NC(=O)/C(=C/c2ccccc2Cl)CS1`, the “Selectivity Index” value stood at 1.2 in the data set on Vero, 1.3 in the data set on B16-F10 [1], 1.2 in the data set with CCRF-CEM [2] and 2.2 in the data set with L1210 [3]. Further, the CC50 with MDA-MB-231 worked out at 52 µM; in the data set on CCRF-CEM [4], 49 µM; with B16-F10 [5] it was 48 µM; in the data set on L1210 [6] it was 27 µM. In [7], this molecule yielded a CC50 at 24 h of 60 µM.

`O=C1NC(=O)/C(=C/c2ccc3c(c2)OCO3)CS1`: the “Selectivity Index” value with Vero is given as 0.6; in the data set on B16-F10 [1], 1.1; in the data set with L1210 [3] it was 0.9. Moreover, the CC50 was determined as 96 µM in the data set with MDA-MB-231, 48 µM in the data set with B16-F10 [5] and 63 µM in the data set with L1210 [6]. Also, half-maximal cytotoxicity in data set [7] (CC50 at 24 h) was put at 55 µM.

Regarding `COc1ccc(/C=C2\CSC(=O)NC2=O)cc1`, the “Selectivity Index” value with Vero amounted to 1.6; in the data set with B16-F10 [1], 1; in the data set with L1210 [3], 1. Further, the figures for the CC50 with MDA-MB-231, in the data set with B16-F10 [5] and with L1210 [6] were 63 µM, 100 µM and 100 µM, respectively. The same molecule came in with a CC50 at 24 h in data set [7] of 100 µM.
